ChEMBL document CHEMBL2331097, “Synthesis of 5,7-disubstituted-4-methyl-7H-pyrrolo[2,3-d]pyrimidin-2-amines as microtubule inhibitors” (Bioorg Med Chem, 2013)
The source made the active and inactive calls. The calls are words filed in the database; no cut-off is given here.

Experiments:
[1] = tested on: JC; assay: Modulatory activity at P-gp in mouse JC cells assessed as lowest drug concentration required to increase intracellular [3H]taxol accumulation pretreated for 30 mins prior to [3H]taxol addition measured after 60 mins by liquid scintillation counting analysis; type: cell-based
How it was run: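 JC cells were seeded at about 25% confluency and grown 3–4 days to near confluency. Medium was switched to serum-free, and compounds were preincubated for 30 min at 37 °C. About 0.1 µCi [³H]Taxol (75 Ci/mmol) per well followed, for 60 min at 37 °C. Cells were washed twice with ice-cold PBS and lysed in 1% SDS. Intracellular label was counted by liquid scintillation, and the lowest concentration giving maximal accumulation was recorded.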

[2] = Cytotoxicity against mouse JC cells assessed as inhibition of cell survival after 48 hrs by SRB assay; type: functional, cell-based
How it was run: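 JC (CRL-2116) cells kept in RPMI-1640 with L-glutamine, 10% FBS and 50 μg/ml gentamicin at 37 °C, 5% CO₂. Cells were seeded at about 20% confluency and left 24 h to attach, then exposed to a range of concentrations for 48 h. Cells were PBS-washed, fixed in 10% trichloroacetic acid and stained with 0.4% SRB in 1% acetic acid. Dye was dissolved in 10 mM Tris and absorbance read at 570 nm.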

[3] = tested on: BT-549; assay: Growth inhibition of human BT549 cells after 48 hrs by SRB assay; type: functional; details: BT-549, 48 h
[4] = tested on: MDA-MB-468; assay: Growth inhibition of human MDA-MB-468 cells after 48 hrs by SRB assay; type: functional; details: MDA-MB-468, 48 h
[5] = tested on: Malme-3M; assay: Growth inhibition of human MALME-3M cells after 48 hrs by SRB assay; type: functional
[6] = tested on: HT-29; assay: Growth inhibition of human HT-29 cells after 48 hrs by SRB assay; type: functional; details: HT-29, 48 h
[7] = tested on: 786-0; assay: Growth inhibition of human 786-0 cells after 48 hrs by SRB assay; type: functional; details: 786-0, 48 h
[8] = tested on: HL-60; assay: Growth inhibition of human HL60 cells after 48 hrs by SRB assay; type: functional; details: HL-60, 48 h
[9] = tested on: UACC-62; assay: Growth inhibition of human UACC62 cells after 48 hrs by SRB assay; type: functional; details: UACC-62, 48 h
[10] = tested on: HCT-116; assay: Growth inhibition of human HCT116 cells after 48 hrs by SRB assay; type: functional; details: HCT-116, 48 h
[11] = tested on: SF-268; assay: Growth inhibition of human SF268 cells after 48 hrs by SRB assay; type: functional; details: SF-268, 48 h
[12] = tested on: UO-31; assay: Growth inhibition of human UO31 cells after 48 hrs by SRB assay; type: functional; details: UO-31, 48 h
[13] = tested on: NCI-H522; assay: Growth inhibition of human NCI-H522 cells after 48 hrs by SRB assay; type: functional; details: NCI-H522, 48 h
[14] = tested on: A549; assay: Growth inhibition of human A549/ATCC cells after 48 hrs by SRB assay; type: functional; details: A549, 48 h
[15] = tested on: OVCAR-5; assay: Growth inhibition of human OVCAR5 cells after 48 hrs by SRB assay; type: functional; details: OVCAR-5, 48 h
[16] = tested on: K562; assay: Growth inhibition of human K562 cells after 48 hrs by SRB assay; type: functional; details: K562, 48 h
[17] = tested on: RXF 393; assay: Growth inhibition of human RXF393 cells after 48 hrs by SRB assay; type: functional; details: RXF 393, 48 h
[18] = tested on: LOX IMVI; assay: Growth inhibition of human LOXIMVI cells after 48 hrs by SRB assay; type: functional
[19] = tested on: SK-OV-3; assay: Growth inhibition of human SKOV3 cells after 48 hrs by SRB assay; type: functional; details: SK-OV-3, 48 h
[20] = tested on: HOP-62; assay: Growth inhibition of human HOP62 cells after 48 hrs by SRB assay; type: functional; details: HOP-62, 48 h
[21] = tested on: SK-MEL-5; assay: Growth inhibition of human SK-MEL-5 cells after 48 hrs by SRB assay; type: functional; details: SK-MEL-5, 48 h
[22] = tested on: SNB-75; assay: Growth inhibition of human SNB75 cells after 48 hrs by SRB assay; type: functional; details: SNB-75, 48 h
[23] = Growth inhibition of human HCC2998 cells after 48 hrs by SRB assay; type: functional; details: HCC 2998, 48 h
[24] = tested on: A498; assay: Growth inhibition of human A498 cells after 48 hrs by SRB assay; type: functional; details: A498, 48 h
[25] = Ratio of compound IC50 to paclitaxel IC50 for mouse JC cells after 48 hrs by SRB assay; type: functional
[26] = tested on: U-251; assay: Growth inhibition of human U251 cells after 48 hrs by SRB assay; type: functional; details: U-251, 48 h
[27] = tested on: MDA-MB-435; assay: Growth inhibition of human MDA-MB-435 cells after 48 hrs by SRB assay; type: functional; details: MDA-MB-435, 48 h
[28] = tested on: OVCAR-4; assay: Growth inhibition of human OVCAR4 cells after 48 hrs by SRB assay; type: functional; details: OVCAR-4, 48 h
[29] = tested on: NCI-H460; assay: Growth inhibition of human NCI-H460 cells after 48 hrs by SRB assay; type: functional; details: NCI-H460, 48 h
[30] = tested on: SF-295; assay: Growth inhibition of human SF295 cells after 48 hrs by SRB assay; type: functional; details: SF-295, 48 h
[31] = tested on: SR; assay: Growth inhibition of human SR cells after 48 hrs by SRB assay; type: functional
[32] = tested on: IGROV-1; assay: Growth inhibition of human IGROV1 cells after 48 hrs by SRB assay; type: functional; details: IGROV-1, 48 h
[33] = tested on: PC-3; assay: Growth inhibition of human PC3 cells after 48 hrs by SRB assay; type: functional; details: PC-3, 48 h
[34] = tested on: HCT-15; assay: Growth inhibition of human HCT15 cells after 48 hrs by SRB assay; type: functional; details: HCT-15, 48 h
[35] = tested on: NCI-H23; assay: Growth inhibition of human NCI-H23 cells after 48 hrs by SRB assay; type: functional; details: NCI-H23, 48 h
[36] = tested on: SW-620; assay: Growth inhibition of human SW620 cells after 48 hrs by SRB assay; type: functional; details: SW-620, 48 h
[37] = tested on: OVCAR-8; assay: Growth inhibition of human OVCAR8 cells after 48 hrs by SRB assay; type: functional; details: OVCAR-8, 48 h
[38] = tested on: RPMI-8226; assay: Growth inhibition of human RPMI8226 cells after 48 hrs by SRB assay; type: functional; details: RPMI-8226, 48 h
[39] = Growth inhibition of human Hs 578T cells after 48 hrs by SRB assay; type: functional
[40] = Growth inhibition of human EKVX cells after 48 hrs by SRB assay; type: functional
[41] = tested on: NCI/ADR-RES; assay: Growth inhibition of human NCI/ADR-RES cells after 48 hrs by SRB assay; type: functional
[42] = tested on: CAKI-1; assay: Growth inhibition of human CAKI-1 cells after 48 hrs by SRB assay; type: functional; details: CAKI-1, 48 h
[43] = tested on: SK-MEL-28; assay: Growth inhibition of human SK-MEL-28 cells after 48 hrs by SRB assay; type: functional; details: SK-MEL-28, 48 h
[44] = tested on: SNB-19; assay: Growth inhibition of human SNB19 cells after 48 hrs by SRB assay; type: functional; details: SNB-19, 48 h
[45] = tested on: SN12C; assay: Growth inhibition of human SN12C cells after 48 hrs by SRB assay; type: functional
[46] = tested on: ACHN; assay: Growth inhibition of human ACHN cells after 48 hrs by SRB assay; type: functional
[47] = tested on: DU-145; assay: Growth inhibition of human DU145 cells after 48 hrs by SRB assay; type: functional; details: DU-145, 48 h
[48] = tested on: CCRF-CEM; assay: Growth inhibition of human CCRF-CEM cells after 48 hrs by SRB assay; type: functional
[49] = tested on: MCF7; assay: Growth inhibition of human MCF7 cells after 48 hrs by SRB assay; type: functional; details: MCF7, 48 h
[50] = tested on: NCI-H322M; assay: Growth inhibition of human NCI-H322M cells after 48 hrs by SRB assay; type: functional
[51] = tested on: MDA-MB-231; assay: Growth inhibition of human MDA-MB-231 cells after 48 hrs by SRB assay; type: functional; details: MDA-MB-231, 48 h
[52] = tested on: UACC-257; assay: Growth inhibition of human UACC257 cells after 48 hrs by SRB assay; type: functional; details: UACC-257, 48 h
[53] = tested on: T47D; assay: Growth inhibition of human T47D cells after 48 hrs by SRB assay; type: functional
[54] = tested on: TK-10; assay: Growth inhibition of human TK10 cells after 48 hrs by SRB assay; type: functional; details: TK-10, 48 h
[55] = tested on: COLO 205; assay: Growth inhibition of human COLO205 cells after 48 hrs by SRB assay; type: functional; details: COLO 205, 48 h
[56] = tested on: M14; assay: Growth inhibition of human M14 cells after 48 hrs by SRB assay; type: functional; details: M14, 48 h
[57] = tested on: OVCAR-3; assay: Growth inhibition of human OVCAR3 cells after 48 hrs by SRB assay; type: functional; details: OVCAR-3, 48 h
[58] = tested on: SF-539; assay: Growth inhibition of human SF539 cells after 48 hrs by SRB assay; type: functional; details: SF-539, 48 h
[59] = tested on: NCI-H226; assay: Growth inhibition of human NCI-H226 cells after 48 hrs by SRB assay; type: functional; details: NCI-H226, 48 h
[60] = tested on: KM12; assay: Growth inhibition of human KM12 cells after 48 hrs by SRB assay; type: functional; details: KM12, 48 h
[61] = tested on: SK-MEL-2; assay: Growth inhibition of human SK-MEL-2 cells after 48 hrs by SRB assay; type: functional; details: SK-MEL-2, 48 h
[62] = tested on: HOP-92; assay: Growth inhibition of human HOP92 cells after 48 hrs by SRB assay; type: functional; details: HOP-92, 48 h

COc1ccc(Sc2cn(Cc3ccccc3)c3nc(N)nc(C)c23)cc1
LED [1]: inactive
IC50 [2]: 10000 nM

COc1ccccc1Sc1cn(Cc2cc(OC)c(OC)c(OC)c2)c2nc(N)nc(C)c12
LED [1]: inactive
IC50 [2]: 3000 nM

COc1cc(Cn2cc(CCc3cc(OC)c(OC)c(OC)c3)c3c(C)nc(N)nc32)cc(OC)c1
LED [1]: 1.5 µM
IC50 [2]: 3000 nM

COc1ccc(Cn2cc(Sc3ccccc3OC)c3c(C)nc(N)nc32)cc1
LED [1]: inactive
IC50 [2]: 2500 nM

COc1ccc(Cn2cc(CCc3cc(OC)c(OC)c(OC)c3)c3c(C)nc(N)nc32)cc1
GI50 [3]: 440 nM
GI50 [4]: 52.4 nM
GI50 [5]: 284 nM
GI50 [6]: 247 nM
GI50 [7]: 575 nM
GI50 [8]: 220 nM
GI50 [9]: 61.5 nM
GI50 [10]: 265 nM
GI50 [11]: 379 nM
GI50 [12]: 397 nM
GI50 [13]: 31.6 nM
GI50 [14]: 329 nM
GI50 [15]: 596 nM
GI50 [16]: 116 nM
GI50 [17]: 44.1 nM
GI50 [18]: 364 nM
GI50 [19]: 251 nM
GI50 [20]: 362 nM
GI50 [21]: 110 nM
GI50 [22]: 172 nM
LED [1]: 0.2 µM
GI50 [23]: 191 nM
GI50 [24]: 115 nM
Ratio IC50 [25]: 4
GI50 [26]: 311 nM
GI50 [27]: 32.1 nM
GI50 [28]: 338 nM
GI50 [29]: 251 nM
GI50 [30]: 83.9 nM
GI50 [31]: 120 nM
GI50 [32]: 154 nM
GI50 [33]: 301 nM
GI50 [34]: 242 nM
GI50 [35]: 428 nM
GI50 [36]: 208 nM
GI50 [37]: 334 nM
GI50 [38]: 713 nM
GI50 [39]: 139 nM
GI50 [40]: 348 nM
GI50 [41]: 202 nM
GI50 [42]: 206 nM
GI50 [43]: 417 nM
GI50 [44]: 234 nM
GI50 [45]: 499 nM
GI50 [46]: 216 nM
GI50 [47]: 337 nM
GI50 [48]: > 1000 nM
GI50 [49]: 46.4 nM
GI50 [50]: 712 nM
GI50 [51]: 361 nM
IC50 [2]: 600 nM
GI50 [52]: > 1000 nM
GI50 [53]: 443 nM
GI50 [54]: 686 nM
GI50 [55]: 204 nM
GI50 [56]: 204 nM
GI50 [57]: 164 nM
GI50 [58]: 96.4 nM
GI50 [59]: 927 nM
GI50 [60]: 264 nM
GI50 [61]: 446 nM
GI50 [62]: > 1000 nM

COc1cc(Cn2cc(Sc3cc(OC)c(OC)c(OC)c3)c3c(C)nc(N)nc32)cc(OC)c1OC
LED [1]: inactive
IC50 [2]: > 100000 nM

COc1ccccc1Cn1cc(CCc2cc(OC)c(OC)c(OC)c2)c2c(C)nc(N)nc21
LED [1]: 2 µM
Ratio IC50 [25]: 6.6
IC50 [2]: 1000 nM
